# Results: ChEMBL document CHEMBL1649147, “Antistaphylococcal activity of dihydrophthalazine antifolates, a family of novel antibacterial drugs” (2009)
# Legend:
# [1] = system: Staphylococcus epidermidis; assay: Antibacterial activity against methicillin-resistant coagulase-negative Staphylococcus epidermidis 197 after 50 passages by agar dilution method; format: functional
# Procedure, shortened: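 Daily serial passage for up to 50 days at 35°C for 24 h in 1 ml MHB. Each transfer used 10 µl from the tube nearest the MIC (1–2 dilutions below) with the same turbidity as the drug-free control. MICs were measured by agar dilution, with changes given as log2 steps.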
# Staphylococcus aureus [2] = assay: Antibacterial activity against methicillin-susceptible Staphylococcus aureus by agar dilution method; format: functional
# Procedure, shortened: (§1)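 Agar dilution on Mueller-Hinton agar per CLSI guidelines. S. aureus ATCC 29213 and E. faecalis ATCC 29212 were run with each set, and test MICs were accepted only when the control strains fell within acceptable ranges.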
# Staphylococcus aureus [3] = assay: Antibacterial activity against methicillin-resistant Staphylococcus aureus by agar dilution method; format: functional; procedure, shortened: as §1
# Staphylococcus aureus [4] = assay: Antibacterial activity against Tmp-susceptible Staphylococcus aureus by agar dilution method; format: functional
# Procedure, shortened: (§2)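 MICs by agar dilution on Mueller-Hinton agar following CLSI guidelines. S. aureus ATCC 29213 and E. faecalis ATCC 29212 were run as quality controls with each set, and test-strain MICs were kept only if control MICs fell within acceptable ranges.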
# Staphylococcus aureus [5] = assay: Antibacterial activity against Tmp-resistant Staphylococcus aureus by agar dilution method; format: functional; procedure, shortened: as §2
# Staphylococcus aureus [6] = assay: Antibacterial activity against Tmp-susceptible coagulase-negative Staphylococcus aureus by agar dilution method; format: functional; procedure, shortened: as §2
# Staphylococcus aureus [7] = assay: Antibacterial activity against methicillin-susceptible Staphylococcus aureus ATCC 29213 by broth macrodilution method; format: functional; details: ATCC29213
# Staphylococcus aureus [8] = assay: Antibacterial activity against methicillin-susceptible Staphylococcus aureus 505 by broth macrodilution method; format: functional
# Staphylococcus aureus [9] = assay: Antibacterial activity against methicillin-resistant Staphylococcus aureus ATCC 43300 by broth macrodilution method; format: functional; details: ATCC43300
# Staphylococcus aureus [10] = assay: Antibacterial activity against methicillin-resistant Staphylococcus aureus 145 by broth macrodilution method; format: functional
# Staphylococcus aureus [11] = assay: Antibacterial activity against methicillin-resistant Staphylococcus aureus 507 by broth macrodilution method; format: functional
# Staphylococcus aureus [12] = assay: Antibacterial activity against vancomycin-resistant Staphylococcus aureus VRS1 by broth macrodilution method; format: functional
# Procedure, shortened: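 Michigan VRSA strain, one of 12 staphylococci later used in time-kill studies. MIC was determined by broth macrodilution and reported in μg/ml.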
# [13] = system: Staphylococcus epidermidis; assay: Antibacterial activity against methicillin-susceptible coagulase-negative Staphylococcus epidermidis 051 by broth macrodilution method; format: functional
# [14] = system: Staphylococcus epidermidis; assay: Antibacterial activity against methicillin-susceptible coagulase-negative Staphylococcus epidermidis 057 by broth macrodilution method; format: functional
# [15] = system: Staphylococcus epidermidis; assay: Antibacterial activity against methicillin-resistant coagulase-negative Staphylococcus epidermidis 074 by broth macrodilution method; format: functional
# [16] = system: Staphylococcus epidermidis; assay: Antibacterial activity against methicillin-resistant coagulase-negative Staphylococcus epidermidis 197 by broth macrodilution method; format: functional
# [17] = system: Staphylococcus epidermidis; assay: Antibacterial activity against methicillin-resistant coagulase-negative Staphylococcus epidermidis 225 by broth macrodilution method; format: functional
# [18] = system: Staphylococcus epidermidis; assay: Antibacterial activity against methicillin-resistant coagulase-negative Staphylococcus epidermidis 345 by broth macrodilution method; format: functional
# Staphylococcus aureus [19] = assay: Antibacterial activity against methicillin-susceptible, vancomycin-intermediate Staphylococcus aureus 505 by broth macrodilution method; format: functional
# Staphylococcus aureus [20] = assay: Antibacterial activity against methicillin-resistant and vancomycin-resistant Staphylococcus aureus VRS1 by agar dilution method; format: functional; procedure, shortened: as §1
# [21] = system: Staphylococcus epidermidis; assay: Antibacterial activity against methicillin-resistant, Linezolid non-susceptible coagulase-negative Staphylococcus epidermidis 345 by agar dilution method; format: functional
# [22] = system: Staphylococcus epidermidis; assay: Antibacterial activity against methicillin-resistant, vancomycin-intermediate coagulase-negative Staphylococcus epidermidis 225 by agar dilution method; format: functional; procedure, shortened: as §1
# Staphylococcus aureus [23] = assay: microbe, parasite or virus in culture; details: ATCC29213
# Staphylococcus aureus [24] = assay: microbe, parasite or virus in culture; details: 505
# Staphylococcus aureus [25] = assay: microbe, parasite or virus in culture; details: ATCC43300
# [26] = system: coagulase-negative staphylococci; assay: Antibacterial activity against Tmp-resistant coagulase-negative staphylococci by agar dilution method
# [27] = system: coagulase-negative staphylococci; assay: Antibacterial activity against Tmp-susceptible coagulase-negative staphylococci by agar dilution method
# [28] = system: coagulase-negative staphylococci; assay: Antibacterial activity against methicillin-resistant coagulase-negative staphylococci by agar dilution method
# [29] = system: coagulase-negative staphylococci; assay: Antibacterial activity against methicillin-susceptible coagulase-negative staphylococci by agar dilution method
# [30] = system: Staphylococcus epidermidis; assay: Antibacterial activity against methicillin-susceptible coagulase-negative Staphylococcus epidermidis 051 after 9 passages by agar dilution method; format: functional
# Procedure, shortened: (§3)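 Daily serial passage for up to 50 days at 35°C for 24 h in 1 ml MHB. […] Each transfer used 10 µl from the tube nearest the MIC (1–2 dilutions below) with the same turbidity as the drug-free control. […] MICs were measured by agar dilution, with changes given as log2 steps.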
# [31] = system: Staphylococcus epidermidis; assay: Antibacterial activity against methicillin-susceptible coagulase-negative Staphylococcus epidermidis 057 after 9 passages by agar dilution method; format: functional; procedure, shortened: as §3
# [32] = system: Staphylococcus epidermidis; assay: Antibacterial activity against methicillin-resistant coagulase-negative Staphylococcus epidermidis 197 after 12 passages by agar dilution method; format: functional; procedure, shortened: as §3
# [33] = system: Staphylococcus epidermidis; assay: Antibacterial activity against methicillin-resistant, vancomycin-intermediate coagulase-negative Staphylococcus epidermidis 225 after 11 passages by agar dilution method; format: functional; procedure, shortened: as §3
# [34] = system: Staphylococcus epidermidis; assay: Antibacterial activity against methicillin-resistant, Linezolid non-susceptible coagulase-negative Staphylococcus epidermidis 345 after 9 passages by agar dilution method; format: functional; procedure, shortened: as §3
# Staphylococcus aureus [35] = assay: Antibacterial activity against methicillin-susceptible Staphylococcus aureus ATCC 29213 after 9 passages by agar dilution method; format: functional; details: ATCC29213; procedure, shortened: as §3
# Staphylococcus aureus [36] = assay: Antibacterial activity against methicillin-susceptible, vancomycin-intermediate Staphylococcus aureus 505 after 9 passages by agar dilution method; format: functional; procedure, shortened: as §3
# Staphylococcus aureus [37] = assay: Antibacterial activity against methicillin-resistant Staphylococcus aureus ATCC 43300 after 9 passages by agar dilution method; format: functional; details: ATCC43300
# Procedure, shortened: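 Serial passage under drug. Inoculum was ~1 × 10^6 CFU/ml from overnight MHA growth, in 1 ml MHB at 35°C for 24 h. Drug ranged from 4 log2 steps above to 3 log2 steps below the MIC. […] MIC change is given as log2 steps.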
# Staphylococcus aureus [38] = assay: Antibacterial activity against methicillin-resistant Staphylococcus aureus 145 after 10 passages by agar dilution method; format: functional
structure (smiles),measurement,setting,value
COc1cc(Cc2cnc(N)nc2N)cc(OC)c1OC [TRIMETHOPRIM],MIC,[1],64 µg/mL
same,MIC50,Staphylococcus aureus [2],0.5 µg/mL
same,MIC90,Staphylococcus aureus [2],> 128 µg/mL
same,MIC,Staphylococcus aureus [3],≤ 0.008 µg/mL
same,MIC50,Staphylococcus aureus [3],0.5 µg/mL
same,MIC50,Staphylococcus aureus [4],0.5 µg/mL
same,MIC90,Staphylococcus aureus [4],0.5 µg/mL
same,MIC,Staphylococcus aureus [5],32 µg/mL
same,MIC50,Staphylococcus aureus [5],> 128 µg/mL
same,MIC,Staphylococcus aureus [6],0.03 µg/mL
same,MIC,Staphylococcus aureus [7],1 µg/mL
same,MIC,Staphylococcus aureus [8],1 µg/mL
same,MIC,Staphylococcus aureus [9],1 µg/mL
same,MIC,Staphylococcus aureus [10],> 128 µg/mL
same,MIC,Staphylococcus aureus [11],128 µg/mL
same,MIC,Staphylococcus aureus [12],> 128 µg/mL
same,MIC,[13],128 µg/mL
same,MIC,[14],128 µg/mL
same,MIC,[15],4 µg/mL
same,MIC,[16],0.5 µg/mL
same,MIC,[17],> 128 µg/mL
same,MIC,[18],> 128 µg/mL
same,MIC,Staphylococcus aureus [19],1 µg/mL
same,MIC,Staphylococcus aureus [20],> 128 µg/mL
same,MIC,[21],> 128 µg/mL
same,MIC,[22],> 128 µg/mL
same,MIC,Staphylococcus aureus [23],> 128 µg/mL
same,MIC,Staphylococcus aureus [24],> 128 µg/mL
same,MIC,Staphylococcus aureus [25],> 128 µg/mL
same,MIC50,[26],> 128 µg/mL
same,MIC50,[27],0.25 µg/mL
same,MIC90,[27],2 µg/mL
same,MIC50,[28],128 µg/mL
same,MIC90,[29],64 µg/mL
CO[C@H]1/C=C/O[C@@]2(C)Oc3c(C)c(O)c4c(O)c(c(/C=N/N5CCN(C)CC5)c(O)c4c3C2=O)NC(=O)/C(C)=C\C=C\[C@H](C)[C@H](O)[C@@H](C)[C@@H](O)[C@@H](C)[C@H](OC(C)=O)[C@@H]1C [RIFAMPIN],MIC,[30],> 128 µg/mL
same,MIC,[31],> 128 µg/mL
same,MIC,[32],> 128 µg/mL
same,MIC,[33],> 128 µg/mL
same,MIC,[34],> 128 µg/mL
same,MIC50,Staphylococcus aureus [2],0.008 µg/mL
same,MIC90,Staphylococcus aureus [2],0.016 µg/mL
same,MIC50,Staphylococcus aureus [3],0.016 µg/mL
same,MIC90,Staphylococcus aureus [3],0.016 µg/mL
same,MIC50,Staphylococcus aureus [4],0.016 µg/mL
same,MIC90,Staphylococcus aureus [4],0.016 µg/mL
same,MIC50,Staphylococcus aureus [5],0.008 µg/mL
same,MIC90,Staphylococcus aureus [5],> 16 µg/mL
same,MIC,Staphylococcus aureus [6],≤ 0.004 µg/mL
same,MIC,Staphylococcus aureus [7],0.008 µg/mL
same,MIC,Staphylococcus aureus [8],0.03 µg/mL
same,MIC,Staphylococcus aureus [9],0.004 µg/mL
same,MIC,Staphylococcus aureus [10],0.008 µg/mL
same,MIC,Staphylococcus aureus [11],4 µg/mL
same,MIC,Staphylococcus aureus [12],> 128 µg/mL
same,MIC,[13],0.016 µg/mL
same,MIC,[14],0.03 µg/mL
same,MIC,[15],0.03 µg/mL
same,MIC,[16],0.03 µg/mL
same,MIC,[17],0.03 µg/mL
same,MIC,[18],0.016 µg/mL
same,MIC,Staphylococcus aureus [35],> 128 µg/mL
same,MIC,Staphylococcus aureus [19],0.016 µg/mL
same,MIC,Staphylococcus aureus [36],> 128 µg/mL
same,MIC,Staphylococcus aureus [37],> 128 µg/mL
same,MIC,Staphylococcus aureus [38],> 128 µg/mL
same,MIC,Staphylococcus aureus [20],> 32 µg/mL
same,MIC,[21],0.008 µg/mL
same,MIC,[22],0.016 µg/mL
same,MIC50,[26],0.008 µg/mL
same,MIC90,[26],> 16 µg/mL
same,MIC50,[27],0.008 µg/mL
same,MIC90,[27],0.016 µg/mL
same,MIC50,[28],0.008 µg/mL
same,MIC90,[28],2 µg/mL
same,MIC,[29],≤ 0.004 µg/mL
same,MIC90,[29],0.016 µg/mL
